Laboratory results reported in ChEMBL document CHEMBL1641468, “Synthesis of modified siRNA bearing C-5 polyamine-substituted pyrimidine nucleoside in their 3'-overhang regions and its RNAi activity” (Bioorg Med Chem Lett, 2011).
The source made the active and inactive calls. The calls are words filed in the database; no cut-off is given here.

Key:
[1] = biological target: T1, Hepatocyte nuclear factor 4-alpha (Homo sapiens) (UniProt P41235); experiment: Inhibition of HNF4alpha mRNA expression in human HepG2 cells after 24 hrs by real-time RT-PCR
T1 sequence (whole entry): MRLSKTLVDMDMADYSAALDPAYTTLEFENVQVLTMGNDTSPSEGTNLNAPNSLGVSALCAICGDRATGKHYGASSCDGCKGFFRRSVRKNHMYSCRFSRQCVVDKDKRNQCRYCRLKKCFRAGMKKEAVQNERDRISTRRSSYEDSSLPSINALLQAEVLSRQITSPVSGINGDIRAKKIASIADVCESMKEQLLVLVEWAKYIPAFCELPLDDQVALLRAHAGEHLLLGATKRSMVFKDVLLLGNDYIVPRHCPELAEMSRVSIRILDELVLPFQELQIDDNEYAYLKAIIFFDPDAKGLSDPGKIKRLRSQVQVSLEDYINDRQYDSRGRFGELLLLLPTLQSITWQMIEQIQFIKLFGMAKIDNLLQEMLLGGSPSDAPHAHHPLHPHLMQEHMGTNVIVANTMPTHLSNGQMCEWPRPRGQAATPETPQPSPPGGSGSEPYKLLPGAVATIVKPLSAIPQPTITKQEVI

[2] = biological target: T1, Hepatocyte nuclear factor 4-alpha (Homo sapiens); experiment: Inhibition of HNF4alpha mRNA expression in human HepG2 cells after 24 hrs by RT-PCR analysis; assay type: cell-based; conditions: in the assay text read “after 48 hrs” for “after 24 hrs”
Method in brief: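 HepG2 cells were grown in DMEM with 5% FBS at 37 °C and transfected with siRNA using a transfection reagent. After 24 h at 37 °C, the medium was changed to DMEM with 10% FBS and cells were incubated a further 24 h. Total RNA was reverse-transcribed for real-time PCR (40 cycles). HNF4α mRNA was normalized to GAPDH by ΔΔCt and expressed relative to nonsense control siRNA, using the mean Ct of duplicate PCRs from independent cells.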

| SMILES | Activity [1] | Activity [2] |
| --- | --- | --- |
| NCCN(CCN)CCNC(=O)Cc1cn([C@H]2C[C@H](OP(=O)(O)OC[C@H]3O[C@@H](n4cc(CC(=O)NCCN(CCN)CCN)c(=O)[nH]c4=O)C[C@@H]3O)[C@@H](COP(=O)(O)O[C@H]3[C@@H](O)[C@H](n4ccc(N)nc4=O)O[C@@H]3COP(=O)(O)O[C@H]3[C@@H](O)[C@H](n4ccc(N)nc4=O)O[C@@H]3COP(=O)(O)O[C@@H]3[C@H](O)[C@@H](COP(=O)(O)O[C@H]4[C@@H](O)[C@H](n5ccc(=O)[nH]c5=O)O[C@@H]4COP(=O)(O)O[C@H]4[C@@H](O)[C@H](n5ccc(N)nc5=O)O[C@@H]4COP(=O)(O)O[C@H]4[C@@H](O)[C@H](n5cnc6c(N)ncnc65)O[C@@H]4COP(=O)(O)O[C@H]4[C@@H](O)[C@H](n5ccc(N)nc5=O)O[C@@H]4COP(=O)(O)O[C@@H]4[C@H](O)[C@@H](COP(=O)(O)O[C@H]5[C@@H](O)[C@H](n6ccc(N)nc6=O)O[C@@H]5COP(=O)(O)O[C@H]5[C@@H](O)[C@H](n6cnc7c(N)ncnc76)O[C@@H]5COP(=O)(O)O[C@H]5[C@@H](O)[C@H](n6ccc(N)nc6=O)O[C@@H]5COP(=O)(O)O[C@H]5[C@@H](O)[C@H](n6ccc(N)nc6=O)O[C@@H]5COP(=O)(O)O[C@H]5[C@@H](O)[C@H](n6cnc7c(N)ncnc76)O[C@@H]5COP(=O)(O)O[C@H]5[C@@H](O)[C@H](n6ccc(N)nc6=O)O[C@@H]5COP(=O)(O)O[C@H]5[C@@H](O)[C@H](n6ccc(N)nc6=O)O[C@@H]5COP(=O)(O)O[C@H]5[C@@H](O)[C@H](n6ccc(=O)[nH]c6=O)O[C@@H]5COP(=O)(O)O[C@@H]5[C@H](O)[C@@H](COP(=O)(O)O[C@H]6[C@@H](O)[C@H](n7ccc(=O)[nH]c7=O)O[C@@H]6COP(=O)(O)O[C@H]6[C@@H](O)[C@H](n7ccc(=O)[nH]c7=O)O[C@@H]6COP(=O)(O)O)O[C@H]5n5cnc6c(=O)[nH]c(N)nc65)O[C@H]4n4cnc5c(=O)[nH]c(N)nc54)O[C@H]3n3cnc4c(=O)[nH]c(N)nc43)O2)c(=O)[nH]c1=O | Active | Active |
| Cc1cn([C@H]2C[C@H](OP(=O)(O)OC[C@H]3O[C@@H](n4cc(C)c(=O)[nH]c4=O)C[C@@H]3O)[C@@H](COP(=O)(O)O[C@H]3[C@@H](O)[C@H](n4ccc(N)nc4=O)O[C@@H]3COP(=O)(O)O[C@H]3[C@@H](O)[C@H](n4ccc(N)nc4=O)O[C@@H]3COP(=O)(O)O[C@@H]3[C@H](O)[C@@H](COP(=O)(O)O[C@H]4[C@@H](O)[C@H](n5ccc(=O)[nH]c5=O)O[C@@H]4COP(=O)(O)O[C@H]4[C@@H](O)[C@H](n5ccc(N)nc5=O)O[C@@H]4COP(=O)(O)O[C@H]4[C@@H](O)[C@H](n5cnc6c(N)ncnc65)O[C@@H]4COP(=O)(O)O[C@H]4[C@@H](O)[C@H](n5ccc(N)nc5=O)O[C@@H]4COP(=O)(O)O[C@@H]4[C@H](O)[C@@H](COP(=O)(O)O[C@H]5[C@@H](O)[C@H](n6ccc(N)nc6=O)O[C@@H]5COP(=O)(O)O[C@H]5[C@@H](O)[C@H](n6cnc7c(N)ncnc76)O[C@@H]5COP(=O)(O)O[C@H]5[C@@H](O)[C@H](n6ccc(N)nc6=O)O[C@@H]5COP(=O)(O)O[C@H]5[C@@H](O)[C@H](n6ccc(N)nc6=O)O[C@@H]5COP(=O)(O)O[C@H]5[C@@H](O)[C@H](n6cnc7c(N)ncnc76)O[C@@H]5COP(=O)(O)O[C@H]5[C@@H](O)[C@H](n6ccc(N)nc6=O)O[C@@H]5COP(=O)(O)O[C@H]5[C@@H](O)[C@H](n6ccc(N)nc6=O)O[C@@H]5COP(=O)(O)O[C@H]5[C@@H](O)[C@H](n6ccc(=O)[nH]c6=O)O[C@@H]5COP(=O)(O)O[C@@H]5[C@H](O)[C@@H](COP(=O)(O)O[C@H]6[C@@H](O)[C@H](n7ccc(=O)[nH]c7=O)O[C@@H]6COP(=O)(O)O[C@H]6[C@@H](O)[C@H](n7ccc(=O)[nH]c7=O)O[C@@H]6COP(=O)(O)O)O[C@H]5n5cnc6c(=O)[nH]c(N)nc65)O[C@H]4n4cnc5c(=O)[nH]c(N)nc54)O[C@H]3n3cnc4c(=O)[nH]c(N)nc43)O2)c(=O)[nH]c1=O | Active | Active |
| Cc1cn([C@H]2C[C@H](OP(=O)(O)OC[C@H]3O[C@@H](n4cc(CC(=O)NCCN(CCN)CCN)c(=O)[nH]c4=O)C[C@@H]3O)[C@@H](COP(=O)(O)O[C@H]3[C@@H](O)[C@H](n4ccc(N)nc4=O)O[C@@H]3COP(=O)(O)O[C@H]3[C@@H](O)[C@H](n4ccc(N)nc4=O)O[C@@H]3COP(=O)(O)O[C@@H]3[C@H](O)[C@@H](COP(=O)(O)O[C@H]4[C@@H](O)[C@H](n5ccc(=O)[nH]c5=O)O[C@@H]4COP(=O)(O)O[C@H]4[C@@H](O)[C@H](n5ccc(N)nc5=O)O[C@@H]4COP(=O)(O)O[C@H]4[C@@H](O)[C@H](n5cnc6c(N)ncnc65)O[C@@H]4COP(=O)(O)O[C@H]4[C@@H](O)[C@H](n5ccc(N)nc5=O)O[C@@H]4COP(=O)(O)O[C@@H]4[C@H](O)[C@@H](COP(=O)(O)O[C@H]5[C@@H](O)[C@H](n6ccc(N)nc6=O)O[C@@H]5COP(=O)(O)O[C@H]5[C@@H](O)[C@H](n6cnc7c(N)ncnc76)O[C@@H]5COP(=O)(O)O[C@H]5[C@@H](O)[C@H](n6ccc(N)nc6=O)O[C@@H]5COP(=O)(O)O[C@H]5[C@@H](O)[C@H](n6ccc(N)nc6=O)O[C@@H]5COP(=O)(O)O[C@H]5[C@@H](O)[C@H](n6cnc7c(N)ncnc76)O[C@@H]5COP(=O)(O)O[C@H]5[C@@H](O)[C@H](n6ccc(N)nc6=O)O[C@@H]5COP(=O)(O)O[C@H]5[C@@H](O)[C@H](n6ccc(N)nc6=O)O[C@@H]5COP(=O)(O)O[C@H]5[C@@H](O)[C@H](n6ccc(=O)[nH]c6=O)O[C@@H]5COP(=O)(O)O[C@@H]5[C@H](O)[C@@H](COP(=O)(O)O[C@H]6[C@@H](O)[C@H](n7ccc(=O)[nH]c7=O)O[C@@H]6COP(=O)(O)O[C@H]6[C@@H](O)[C@H](n7ccc(=O)[nH]c7=O)O[C@@H]6COP(=O)(O)O)O[C@H]5n5cnc6c(=O)[nH]c(N)nc65)O[C@H]4n4cnc5c(=O)[nH]c(N)nc54)O[C@H]3n3cnc4c(=O)[nH]c(N)nc43)O2)c(=O)[nH]c1=O | Active | Active |
